Here are results for one compound from ChEMBL document CHEMBL4130408, “Photoactivation provides a mechanistic explanation for pan-assay interference behaviour of 2-aminopyrroles in lipoxygenase inhibition” (Eur J Med Chem, 2017).

Active and inactive are the calls of the source. The calls are words filed in the database; no cut-off is given here.

Experiment [1] deals with HCC-1.2. As to the kind of experiment: Photocytotoxicity against human HCC1.2 cells assessed as growth inhibition at 1 to 10 uM after day light irradiation for 10 mins. The experiment is classed as functional, cell-based.
Experiment [2] deals with T1, Polyunsaturated fatty acid lipoxygenase ALOX15 (Homo sapiens) (UniProt P16050).
T1 sequence (whole entry): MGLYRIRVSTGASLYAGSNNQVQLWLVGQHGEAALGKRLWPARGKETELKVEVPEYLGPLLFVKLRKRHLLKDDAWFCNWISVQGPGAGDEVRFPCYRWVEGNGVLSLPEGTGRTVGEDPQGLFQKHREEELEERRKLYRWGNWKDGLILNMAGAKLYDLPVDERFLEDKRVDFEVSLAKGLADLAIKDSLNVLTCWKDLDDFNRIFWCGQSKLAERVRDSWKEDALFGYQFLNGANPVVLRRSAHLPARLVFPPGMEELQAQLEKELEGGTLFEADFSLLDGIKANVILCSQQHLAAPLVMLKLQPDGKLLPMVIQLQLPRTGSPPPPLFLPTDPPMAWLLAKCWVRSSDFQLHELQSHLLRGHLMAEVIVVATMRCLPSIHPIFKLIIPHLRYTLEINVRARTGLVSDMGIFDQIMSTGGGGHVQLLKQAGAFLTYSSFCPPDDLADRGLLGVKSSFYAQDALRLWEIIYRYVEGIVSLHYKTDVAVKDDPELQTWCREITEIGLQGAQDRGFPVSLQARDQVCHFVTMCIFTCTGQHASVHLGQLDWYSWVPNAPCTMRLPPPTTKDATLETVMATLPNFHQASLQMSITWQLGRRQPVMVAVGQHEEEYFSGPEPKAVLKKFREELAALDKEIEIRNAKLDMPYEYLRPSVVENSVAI
As to the kind of experiment: Inhibition of recombinant human 15-LOX-1 expressed in Escherichia coli BL21(DE3) at 10 uM preincubated in light followed by measuring UV absorbance of 13(S)-HpODE at 234 nm over 16 mins. To be noted: TDE = time-dependent effect. A digest of the protocol:
(§1)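 Light-sensitivity test: h-15-LOX-1 preincubated with inhibitor for 2, 5 and 10 min under daylight, 365 nm UV irradiation or darkness, in triplicate. Linoleic acid conversion to 13(S)-HpODE then followed at 234 nm over 16 min, relative to a no-inhibitor positive control. Buffer 25 mM HEPES pH 7.4. Experiments repeated at least twice.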

Experiment [3] concerns the target T1, Polyunsaturated fatty acid lipoxygenase ALOX15 (Homo sapiens). As to the kind of experiment: Inhibition of recombinant human 15-LOX-1 expressed in Escherichia coli BL21(DE3) assessed as residual activity at 10 uM preincubated in darkness followed by measuring UV absorbance of 13(S)-HpODE at 234 nm over 16 mins. Put shortly:
as §1

Experiment [4] shares this target. As to the kind of experiment: Inhibition of recombinant human 15-LOX-1 expressed in Escherichia coli BL21(DE3) at 10 uM preincubated with UV light at 365 nm followed by measuring UV absorbance of 13(S)-HpODE at 234 nm over 16 mins. To be noted: TDE = time-dependent effect. Put shortly: as §1
Experiment [5] has as its system HCC-1.2. As to the kind of experiment: Photocytotoxicity against human HCC1.2 cells assessed as decrease in cell viability at 1 to 10 uM preincubated with UV light at 365 nm for 10 mins measured after 48 hrs by neutral red assay. The experiment is classed as functional, cell-based.
Experiment [6] concerns HCC-1.2. As to the kind of experiment: Cytotoxicity against human HCC1.2 cells assessed as growth inhibition after 48 hrs by neutral red assay. It counts as functional. Put shortly: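 HCC-1.2 hepatocarcinoma cells grown in RPMI1640 with 10% heat-inactivated FCS at 37 °C, 5% CO2. 2 × 10^5 cells/well seeded and grown 48 h. Viable cells quantified by neutral red (50 μg/mL) uptake from serum-free medium over 2 h. Dye dissolved in 1% acetic acid/70% ethanol, read as absorbance 560 minus 620 nm. Triplicate wells; three to five independent experiments; LD50 reported.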

Experiment [7] has as its target T1, Polyunsaturated fatty acid lipoxygenase ALOX15 (Homo sapiens). As to the kind of experiment: Inhibition of recombinant human 15-LOX-1 expressed in Escherichia coli BL21(DE3) at 10 uM preincubated with UV light at 254 nm for 2 to 10 mins followed by measuring UV absorbance of 13(S)-HpODE at 234 nm over 16 mins. Put shortly: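 254 nm UV irradiation used as a control during preincubation of h-15-LOX-1 with inhibitor. Activity was then read as 13(S)-HpODE absorbance at 234 nm over 16 min, against a no-inhibitor control. Assay buffer 25 mM HEPES pH 7.4.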

Experiment [8] addresses T2, Polyunsaturated fatty acid lipoxygenase ALOX15 (Homo sapiens, UniProt P16050).
T2 sequence (P16050 whole entry): T1 sequence (whole entry)
Kind of experiment: Inhibition of recombinant human 15-LOX-1 expressed in Escherichia coli BL21(DE3) using linoleic acid as substrate preincubated for 10 mins followed by substrate addition.

The test system of experiment [9] is HCC-1.2. As to the kind of experiment: Photocytotoxicity against human HCC1.2 cells assessed as decrease in cell viability at 1 to 10 uM preincubated with day light for 10 mins measured after 48 hrs by neutral red assay. It counts as functional, cell-based.

A word on the IC50: it is the concentration that inhibits the measured activity by half.

As for `Nc1[nH]c(C(=O)c2ccccc2)c(-c2ccc(Cl)cc2Cl)c1C(=O)c1cccc(Cl)c1`, the outcome with HCC-1.2 [1], in the experiment with HCC-1.2 [5] and in the experiment on HCC-1.2 [9] was Active. In addition, the inhibition entry in experiment [2] and in experiment [4] was “Tde” in each case. Also, the results for the Activity (in [3]; in the experiment on HCC-1.2 [6]) were 80% and “Dose-dependent effect”, respectively. Moreover, in the experiment on HCC-1.2 [6] (HCC-1.2, 48 h, read-out: LD50 (the source's name)), the CC50 was 0.69 µM. The inhibition result in experiment [7] is “inactive”. In addition, the IC50 in experiment [8] was found to be 6.9 µM.
